Calls of active or inactive are those of the source. No cut-off for these calls is given here.
Experiments:
Format in all cases: functional, organism-based
[1] = system: Poliovirus 2; experiment: Antiviral activity against Poliovirus Sabin 2 infected in human HeLa cells assessed as reduction in virus-induced cytopathic effect after 72 hrs by crystal violet staining-based assay; details: Enterovirus C
In short: (§1)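 HeLa cells grown in MEM-10% FBS, seeded at 2x10^5 cells/mL in MEM-2% FBS and preincubated 24 h at 37°C, 5% CO2. Compound and virus were cross-titrated […] compound in 0.5 log10 steps (7-point curves), with duplicate wells and three replicate tests per virus. After 72 h at 37°C, cells were crystal violet stained and read at 590 nm. EC50 came from a four-parameter fit; if all virus dilutions gave >80% monolayer destruction, the value was […].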

[2] = system: Poliovirus 2; experiment: Antiviral activity against Human poliovirus 2 P712 infected in human HeLa cells assessed as reduction in virus-induced cytopathic effect after 72 hrs by crystal violet staining-based assay; details: Enterovirus C; in short: as §1
[3] = system: Poliovirus 2; experiment: Antiviral activity against Human poliovirus 2 10220 infected in human HeLa cells assessed as reduction in virus-induced cytopathic effect after 72 hrs by crystal violet staining-based assay; details: Enterovirus C, 10220, HeLa; in short: as §1
[4] = system: Poliovirus 1; experiment: Antiviral activity against Human poliovirus 1 10691 infected in human HeLa cells assessed as reduction in virus-induced cytopathic effect after 72 hrs by crystal violet staining-based assay; details: Enterovirus C, 10691, HeLa; in short: as §1
[5] = system: Poliovirus 2; experiment: Antiviral activity against Human poliovirus 2 10232 infected in human HeLa cells assessed as reduction in virus-induced cytopathic effect after 72 hrs by crystal violet staining-based assay; details: Enterovirus C, 10232, HeLa; in short: as §1
[6] = system: Poliovirus 1; experiment: Antiviral activity against Human poliovirus 1 10693 infected in human HeLa cells assessed as reduction in virus-induced cytopathic effect after 72 hrs by crystal violet staining-based assay; details: Enterovirus C, 10693, HeLa; in short: as §1
[7] = system: Poliovirus 1; experiment: Antiviral activity against Human poliovirus 1 10223 infected in human HeLa cells assessed as reduction in virus-induced cytopathic effect after 72 hrs by crystal violet staining-based assay; details: Enterovirus C, 10223, HeLa; in short: as §1
[8] = system: Poliovirus 1; experiment: Antiviral activity against Human poliovirus 1 10235 infected in human HeLa cells assessed as reduction in virus-induced cytopathic effect after 72 hrs by crystal violet staining-based assay; details: Enterovirus C, 10235, HeLa; in short: as §1
[9] = system: Poliovirus 2; experiment: Antiviral activity against Human poliovirus 2 Lansing infected in human HeLa cells assessed as reduction in virus-induced cytopathic effect after 72 hrs by crystal violet staining-based assay; details: Enterovirus C; in short: as §1
[10] = system: Poliovirus 1; experiment: Antiviral activity against Human poliovirus 1 10695 infected in human HeLa cells assessed as reduction in virus-induced cytopathic effect after 72 hrs by crystal violet staining-based assay; details: Enterovirus C, 10695, HeLa; in short: as §1
[11] = system: Poliovirus 2; experiment: Antiviral activity against Human poliovirus 2 10229 infected in human HeLa cells assessed as reduction in virus-induced cytopathic effect after 72 hrs by crystal violet staining-based assay; details: Enterovirus C, 10229, HeLa; in short: as §1
[12] = system: Poliovirus 2; experiment: Antiviral activity against Human poliovirus 2 10243 infected in human HeLa cells assessed as reduction in virus-induced cytopathic effect after 72 hrs by crystal violet staining-based assay; details: Enterovirus C, 10243, HeLa; in short: as §1
[13] = system: Poliovirus 2; experiment: Antiviral activity against Poliovirus Sabin 2 infected in human HeLa cells assessed as reduction in virus-induced cytopathic effect at 1 uM treated 6 hrs post infection and measured after 12 hrs by luminescence based assay
In short: (§2)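 HeLa monolayers were infected with Sabin 2 at 100 CCID50 for 1 h at 37°C, then washed 3x. Drug was added at 0, 1, 2, 4, 6 or 8 h post-infection and left in place. At 12 h, virus was freeze-thawed 3x and titrated in 0.5 log10 dilutions (16 replicates) on HeLa cells for 5 days. CPE was read by ATP luminescence, titre calculated as CCID50 (Kärber); mean of three independent experiments.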

[14] = system: Poliovirus 3; experiment: Antiviral activity against Human poliovirus 3 10804 infected in human HeLa cells assessed as reduction in virus-induced cytopathic effect after 72 hrs by crystal violet staining-based assay; details: Enterovirus C, 10804, HeLa; in short: as §1
[15] = system: Poliovirus 1; experiment: Antiviral activity against Human poliovirus 1 Mahoney infected in human HeLa cells assessed as reduction in virus-induced cytopathic effect after 72 hrs by crystal violet staining-based assay; details: Enterovirus C; in short: as §1
[16] = system: Poliovirus 1; experiment: Antiviral activity against Human poliovirus 1 10692 infected in human HeLa cells assessed as reduction in virus-induced cytopathic effect after 72 hrs by crystal violet staining-based assay; details: Enterovirus C, 10692, HeLa; in short: as §1
[17] = system: Poliovirus 2; experiment: Antiviral activity against Poliovirus Sabin 2 infected in human HeLa cells assessed as reduction in virus-induced cytopathic effect at 1 uM treated 1 hr post infection and measured after 12 hrs by luminescence based assay; in short: as §2
[18] = system: Poliovirus 1; experiment: Antiviral activity against Human poliovirus 1 10224 infected in human HeLa cells assessed as reduction in virus-induced cytopathic effect after 72 hrs by crystal violet staining-based assay; details: Enterovirus C, 10224, HeLa; in short: as §1
[19] = system: Poliovirus 3; experiment: Antiviral activity against Human poliovirus 3 Sabin 3 infected in human HeLa cells assessed as reduction in virus-induced cytopathic effect after 72 hrs by crystal violet staining-based assay; details: Enterovirus C, Sabin 3, HeLa; in short: as §1
[20] = system: Poliovirus 2; experiment: Antiviral activity against Human poliovirus 2 10233 infected in human HeLa cells assessed as reduction in virus-induced cytopathic effect after 72 hrs by crystal violet staining-based assay; details: Enterovirus C, 10233, HeLa; in short: as §1
[21] = system: Poliovirus 3; experiment: Antiviral activity against Poliovirus Sabin 3 infected in human HeLa cells assessed as reduction in virus-induced cytopathic effect after 72 hrs by crystal violet staining-based assay; details: Enterovirus C
In short: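 HeLa cells grown in MEM-10% FBS, seeded at 2x10^5 cells/mL in MEM-2% FBS and held 24 h at 37°C, 5% CO2. Compound and virus were cross-titrated together on the cells starting at 10 µM compound, in 0.5 log10 steps, duplicate wells, three replicate tests per virus. Incubated 72 h at 37°C, stained with crystal violet, A590 read. EC50 from four-parameter fit.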

[22] = system: Poliovirus 1; experiment: Antiviral activity against Human poliovirus 1 10694 infected in human HeLa cells assessed as reduction in virus-induced cytopathic effect after 72 hrs by crystal violet staining-based assay; details: Enterovirus C, 10694, HeLa; in short: as §1
[23] = system: Poliovirus 1; experiment: Antiviral activity against Human poliovirus 1 10225 infected in human HeLa cells assessed as reduction in virus-induced cytopathic effect after 72 hrs by crystal violet staining-based assay; details: Enterovirus C, 10225, HeLa; in short: as §1
[24] = system: Poliovirus 2; experiment: Antiviral activity against Poliovirus Sabin 2 infected in human HeLa cells assessed as reduction in virus-induced cytopathic effect at 1 uM treated 0 to 8 hrs post infection and measured after 12 hrs by luminescence based assay; in short: as §2

| SMILES | EC50 [1] [nM] | EC50 [2] [nM] | EC50 [3] [nM] | EC50 [4] [nM] | EC50 [5] [nM] | EC50 [6] [nM] | EC50 [7] [nM] | EC50 [8] [nM] | EC50 [9] [nM] | EC50 [10] [nM] | EC50 [11] [nM] | EC50 [12] [nM] | EC50 [14] [nM] | EC50 [15] [nM] | EC50 [16] [nM] | EC50 [18] [nM] | EC50 [19] [nM] | EC50 [20] [nM] | EC50 [21] [nM] | EC50 [22] [nM] | also measured |
| --- | --- | --- | --- | --- | --- | --- | --- | --- | --- | --- | --- | --- | --- | --- | --- | --- | --- | --- | --- | --- | --- |
| Cc1ccc(C(=O)CCCCOc2ccc(C3=NCCO3)cc2)s1 | 187 | > 100000 | 40 | 67500 | 540 | 24200 | 70 | 4610 | 590 | 8410 | 550 | 40 | > 100000 | > 100000 | > 100000 | > 100000 | 320 | 450 | 367 | 7220 | Activity [13]: inactive; Activity [17]: inactive; EC50 [23]: 35700 nM |
| Cc1ccc(C(=O)CCCCSc2ccc(C3=NCCO3)cc2)s1 | 137 | 2930 | 1000 | 560 | 6330 | > 10000 | 3730 | 8470 | 2270 | 7430 | 2770 | 1770 | 440 | > 10000 | > 10000 | > 10000 | 330 | 8470 | 330 | 6230 | Activity [13]: Active; Activity [17]: inactive; EC50 [23]: > 10000 nM |
| Cc1ccc(C(=O)CCC/C=C/c2ccc(C3=NCCO3)cc2)s1 | 27 | 240 | 20 | 980 | 23 | 980 | 20 | 400 | 60 | 580 | 510 | 30 | 20 | 70 | 780 | 1110 | 50 | 190 | 53 | 2300 | EC50 [23]: 810 nM; Activity [24]: Active |

From ChEMBL document CHEMBL4371031, “In Vitro Antiviral Activity of New Oxazoline Derivatives as Potent Poliovirus Inhibitors” (J Med Chem, 2019)
